# Assay outcomes: PubChem BioAssay, several laboratories
# PG9 Ab binder: PG9 antibody binding by small molecule. inhibition, % at 6.7 µM. AID 624416. TR-FRET gp120-PG9 antibody binding. hit rate 0.43% among 360,000; in the data active means inhibition above about 8.5%
# NTR1 ag: NTR1 (human) agonism | P30989 | NTR1-U2OS beta-arrestin-GFP spot imaging, agonist mode | activation, % at 20 µM | hit rate 0.17% among 330,000 | AID 493036;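 active means activation at or above 40% of the spot to cytoplasm intensity ratio, with at least 20 cells analyzed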;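 further: 0% = DMSO without peptide and 100% = 100 nM NTR1 peptide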
# Target sequence (P30989 whole entry, looked up): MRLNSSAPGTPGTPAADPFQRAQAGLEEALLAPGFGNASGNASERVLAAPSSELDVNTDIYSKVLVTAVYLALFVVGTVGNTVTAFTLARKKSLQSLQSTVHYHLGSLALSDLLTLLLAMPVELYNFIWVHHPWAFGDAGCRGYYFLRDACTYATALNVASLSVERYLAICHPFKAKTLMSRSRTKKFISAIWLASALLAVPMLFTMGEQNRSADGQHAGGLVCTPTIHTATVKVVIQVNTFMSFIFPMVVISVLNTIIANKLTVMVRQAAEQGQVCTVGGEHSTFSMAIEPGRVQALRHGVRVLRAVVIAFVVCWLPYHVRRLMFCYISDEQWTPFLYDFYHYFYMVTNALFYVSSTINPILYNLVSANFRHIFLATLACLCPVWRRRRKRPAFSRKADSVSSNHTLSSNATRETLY
# MC4R ag barr: activates human MC4R beta-arrestin recruitment. U2OS MC4R beta-arrestin complementation, luminescence; percent of melanotan II response, DMSO zero. activation, % at 8.9 µM. AID 540308. P32245. hit rate 0.98% among 360,000;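 active means activation above a per-plate cutoff, the mean activation of sample wells on that plate plus 3 SD, cut at about 8% in these data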
# MC4R antag cAMP: human MC4R antagonism in cAMP assay; P32245; MC4R-expressing cells, MTII-stimulated cAMP, LANCE TR-FRET; inhibition, % at 6.5 µM; hit rate 0.48% among 360,000;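 active means inhibition above its plate's cutoff, the mean of tested wells on that plate plus 3 SD, cut at about 29% in these data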;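 further: 0% = Melanotan II alone and 100% = Melanotan II plus saturating MCL0020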
#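 system = U2OS cells with stable human MC4R expression | also added = Melanotan II challenge after compound preincubation | dosing = one concentration, 6.5 µM nominal | incubation = compound 30 min, challenge 1 h, detection 1 h | measured by = TR-FRET with Eu-cAMP and labeled anti-cAMP, 671 nm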
# NR1D1 modulator: Rev-erb alpha (human) modulation; P20393; Rev-erbα–FITC-DNA binding, fluorescence polarization, 90 min; activity, % at 10 µM; hit rate 0.79% among 370,000;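 active means activity above about 14%, limit read from the data; passing the limit was not always enough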;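 further: 0% = DMSO wells with 35 nM protein and 100% = DMSO wells with 750 nM protein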
# Rev-erbA confirm: Rev-erb alpha (human) modulation, hit confirmation; shares compounds with NR1D1 modulator; hit rate 61% among 3,000; Rev-erb alpha FITC-DNA binding, fluorescence polarization, 90 min; activation, % at 25 µM;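 active means activation at or above a set limit, or at least 3 SD above the negative control mean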;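 further: 0% = 35 nM protein with DMSO and 100% = 750 nM protein high control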
# RORg counter: RORgamma DNA-binding activity, dose-response counter-screen; shares compounds with NR1D1 modulator; hit rate 8% among 910; purified RORgamma protein-FITC-DNA binding, fluorescence polarization; IC50, µM; AID 1259320;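 active means Compounds whose fitted half-maximal concentration for disrupting protein-DNA binding is below 10 micromolar; the record names Rev-erb in its text, so the target is in doubt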
# * = called active by the depositor; i = inactive; · = no result shown. The list is not random: actives were taken first. Their share in the collection is about 2.5%.
SMILES,PG9 Ab binder,NTR1 ag,MC4R ag barr,MC4R antag cAMP,NR1D1 modulator,Rev-erbA confirm,RORg counter
COc1ccc(C2Nc3ccc(Br)cc3C(c3ccccc3)N2CC(=O)O)cc1 (stereo not drawn),0,0,-3,0,18*,11,·
Cn1nc(C(=O)Nc2ccc(Br)cc2)cc1C(=O)Nc1ccc(Br)cc1,0,-1,1,7,13*,6,·
COc1ccc(C(=O)N2CCN(Cc3ccccc3[N+](=O)[O-])CC2)cc1,2,0,0,6,-1,·,·
CCOC(=O)c1c(NC(=O)C2Cc3ccccc3C(=O)O2)sc2c1CCCC2 (stereo not drawn),-1,9,1,5,35*,14*,·
Oc1c(C2=NCCNC(C(F)(F)F)=C2)ccc2ccccc12,-5,0,-1,0,18*,7,·
CC(=O)c1ccc(N2CCN(C(=S)Nc3cccc(F)c3)CC2)cc1,1,0,-1,5,29*,18*,·
COc1cccc(C(=O)N/N=c2/oc3ccccc3cc2C(N)=O)c1,-4,1,-2,-8,14*,0,·
O=S1(=O)N[C@@H](Cc2ccccc2)COc2cccc(N3CCCC3)c21,-2,·,·,·,0,·,·
COc1ccc(-c2cc(C(F)(F)F)n3nc(C(=O)Nc4cc(C)on4)cc3n2)cc1OC,0,0,1,14,34*,26*,·
CC(C)CN1C(=O)C[C@]2(C(=O)N(C)c3ccc(NS(=O)(=O)C4CC4)cc32)C1c1ccccc1 (stereo partly drawn),·,·,·,·,7,·,·
N#CC(C#N)=C1C=C2C=C(N3CCOCC3)CCC2CC1 (stereo not drawn),-4,·,1,-7,305*,111*,>40
CCN(CC)c1ccc2cc(-c3nnc(-c4ccccc4)o3)c(=O)oc2c1,-3,-2,-2,0,18,·,·
C[C@@H]1CNC(=O)c2c(C(=O)N3CCN(c4ccccc4)CC3)ncn21,-2,·,·,·,1,·,·
N/C(=N\OC(=O)COc1ccc2ccccc2c1Br)c1ccccn1,4,8,0,13,5,·,·
COc1ccc(/C=C/C(=O)Oc2ccc(/C=N/NC(=O)COc3c(C)cccc3C)cc2)cc1,0,1,1,14,4,·,·
Cn1nc2c3ccccc3n(Cc3ccccc3)c2nc1=S,1,2,0,4,30*,23*,·
COC(=O)CSc1nnc(-c2ccc(S(=O)(=O)N3CCC(C)CC3)cc2)o1,1,5,-1,22,-3,·,·
COc1ccccc1NC(=O)c1sc(NC(=O)c2ccco2)c(C#N)c1C,-2,2,-1,18,104*,47*,>40
Cc1nc(SCc2nc3ccccc3[nH]2)c2oc3cc(Br)ccc3c2n1,1,-3,-1,-7,46*,53*,>40
COC(=O)c1c(-c2ccncc2)csc1NC(=O)c1ccoc1C,2,4,1,7,2,·,·
Cc1cccc(NC(=O)CN(C)C(=O)c2ccc(N3CCCCCC3)c([N+](=O)[O-])c2)c1C,0,4,0,13,17*,-4,·
CCOC(=O)c1c(NC(=O)CSc2nc(C)cc(C)c2C#N)sc(C(C)=O)c1C,2,-1,0,15,35*,17*,·
CCC(C)N(C(=O)CNc1nnnn1-c1ccccc1)C(C)CC (stereo not drawn),·,·,·,·,2,·,·
Cc1cccnc1NC(=O)c1cc2ccccc2oc1=O,1,2,-2,-4,43*,7,·
OC(c1ccccc1)(c1ccccc1)c1cnc2ccccn12,·,·,·,·,-3,·,·
SMILES,PG9 Ab binder,NTR1 ag,MC4R ag barr,MC4R antag cAMP,NR1D1 modulator,Rev-erbA confirm,RORg counter
COC(=O)[C@]12C[C@H](CC(=O)NCc3ccc(C)o3)C(=O)N(Cc3ccco3)C1=C[C@H](C1CCCC1)O[C@@H]2C,·,·,·,·,6,·,·
N#C/C(C(=O)Oc1ccccc1)=C1/Nc2ccccc2-c2ccccc21,2,1,0,6,44*,31*,·
CS(=O)(=O)NCCNc1cc(Cl)ccc1[N+](=O)[O-],-1,0,-2,0,17*,6,·
O=C(Nc1ccc(Cl)cc1)N1CCN(Cc2nc3ccccc3c(=O)[nH]2)CC1,·,·,·,·,-7,·,·
COc1cccc(NC(=O)CN(C)C(=O)CNC(=O)c2sc3ccccc3c2Cl)c1,7,0,-1,2,4,·,·
COc1ccc(S[C@]2(C(=O)N3CCN(c4ncccn4)CC3)CC(=O)N(C(=O)c3ccccc3)[C@@H]2c2ccc(OC)cc2)cc1,·,·,·,·,6,·,·
CCOC(=O)c1c(C)nc2sc3c(=O)n(-c4ccc(OC)cc4)cnc3c2c1-c1ccc(OC)cc1,-1,2,-1,-5,35*,-14,·
Cc1cc(SC(C)C(=O)O)nc2ccccc12 (stereo not drawn),8,1,-5,8,-1,·,·
CCCN(CCC)S(=O)(=O)c1ccc(N2CCCC2=O)c([N+](=O)[O-])c1,-1,0,-2,4,1,·,·
Cc1cc2cc(C#N)c(SCC(=O)Nc3nonc3C)nc2cc1C,-1,0,0,-11,20*,33*,i
CC1Cc2ccccc2N1C(=O)CSc1nc2cc3c(cc2cc1C#N)OCO3 (stereo not drawn),4,6,-2,3,70*,32*,·
Cc1cccc(NC(=O)COc2cccc3c2CCN(C)C3=O)c1C,-3,3,0,-1,-2,·,·
O=C(O)c1ccccc1C(c1ccccc1)c1ccccc1O (stereo not drawn),0,·,-1,-4,54*,45*,>40
O=C(CN1CCN(Cc2ccccc2)CC1)Nc1cccc(Cl)c1,-2,1,-1,-2,-3,·,·
CCCCn1c(=O)[nH]c(=O)c2c1nc(-c1cc(Cl)c(OC)c(OC)c1)n2C,-3,0,-3,9,15*,3,·
CS(=O)(=O)/C(C#N)=C/c1cccn1S(=O)(=O)c1ccccc1,1,·,1,3,0,·,·
Cc1ccc(NP(=O)(c2ccc(N(C)C)cc2NC(=O)c2cccs2)N2CCOCC2)cc1 (stereo not drawn),0,1,1,0,24*,13,·
CCOC(=O)c1c(C)nc2sc3c(=O)n(-c4ccc(C(C)=O)cc4)nnc3c2c1-c1ccc(OC)cc1,1,1,-2,13,-5,·,·
CCOc1ccc(CNC(=O)CS(=O)(=O)Cc2nc(-c3ccc(OC)cc3)oc2C)cc1,4,2,7,14,26*,8,·
Cc1cc(-c2ccc(Cl)cc2)oc(=O)c1NC(=O)c1ccccc1,2,1,0,0,10,·,·
COc1ccc(-n2c3c(cc(C(=O)Nc4cccc(C)n4)c2=O)C(=O)CC(C)(C)C3)cc1,-3,5,-1,-1,33*,14,·
COc1cc2c(cc1OC)CN(C(=O)CSc1nc(N)c(C#N)cc1C#N)CC2,·,1,2,-1,37*,47*,>40
